Reference: ChEMBL document CHEMBL4627381, “Licochalcone A Selectively Resensitizes ABCG2-Overexpressing Multidrug-Resistant Cancer Cells to Chemotherapeutic Drugs” (J Nat Prod, 2020)
pIC50: −log10 of the molar value. Activity calls are given as the source filed them. The calls are words filed in the database; no cut-off is given here.

Experiments:
S1 [1] = test: Induction of apoptosis in human S1 cells assessed as necrotic cells at 10 uM incubated for 48 hrs by annexin V/propidium iodide staining based flow cytometry (reference value: 0.2%); format: functional
Procedure, shortened: (§1)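 S1 cells were exposed for 48 h to DMSO, 10 μM compound, 5 μM topotecan, or 5 μM topotecan plus 10 μM compound. They were then stained with 1.25 μg/mL annexin V–FITC and 0.1 mg/mL PI for 15 min at room temperature. 10000 cells per sample were analysed by flow cytometry; three independent experiments.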

[2] = Cytotoxicity against human NCI-H460/MX20 cells harboring ABCG2 after 72 hrs by MTT assay; format: functional, cell-based; conditions: NCI-H460/MX20, 72 h
Procedure, shortened: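 Cells seeded at 5000/well, allowed 24 h, then exposed to a concentration series for 72 h at 37 °C in DMSO vehicle (up to 0.5% v/v). HEK293 lines were read with CCK-8 and cancer lines with MTT. IC50 was taken from fitted dose-response curves over at least three independent experiments. Lines were kept drug-free for 7 days before assay.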

S1 [3] = test: Induction of apoptosis in human S1 cells assessed as late apoptotic cells at 10 uM incubated for 48 hrs in presence of topotecan by annexin V/propidium iodide staining based flow cytometry (reference value: 3.6%); format: functional; procedure, shortened: as §1
[4] = target: T1, Broad substrate specificity ATP-binding cassette transporter ABCG2 (Homo sapiens, UniProt Q9UNQ0); test: Reversal of ABCG2 (unknown origin)-mediated multidrug resistance in human S1-M1-80 cells assessed as fold-change in topotecan IC50 at 3 uM after 72 hrs by MTT assay relative to topotecan IC50; format: cell-based; conditions: s1-m1-80, 72 h
T1 sequence (Q9UNQ0 whole entry): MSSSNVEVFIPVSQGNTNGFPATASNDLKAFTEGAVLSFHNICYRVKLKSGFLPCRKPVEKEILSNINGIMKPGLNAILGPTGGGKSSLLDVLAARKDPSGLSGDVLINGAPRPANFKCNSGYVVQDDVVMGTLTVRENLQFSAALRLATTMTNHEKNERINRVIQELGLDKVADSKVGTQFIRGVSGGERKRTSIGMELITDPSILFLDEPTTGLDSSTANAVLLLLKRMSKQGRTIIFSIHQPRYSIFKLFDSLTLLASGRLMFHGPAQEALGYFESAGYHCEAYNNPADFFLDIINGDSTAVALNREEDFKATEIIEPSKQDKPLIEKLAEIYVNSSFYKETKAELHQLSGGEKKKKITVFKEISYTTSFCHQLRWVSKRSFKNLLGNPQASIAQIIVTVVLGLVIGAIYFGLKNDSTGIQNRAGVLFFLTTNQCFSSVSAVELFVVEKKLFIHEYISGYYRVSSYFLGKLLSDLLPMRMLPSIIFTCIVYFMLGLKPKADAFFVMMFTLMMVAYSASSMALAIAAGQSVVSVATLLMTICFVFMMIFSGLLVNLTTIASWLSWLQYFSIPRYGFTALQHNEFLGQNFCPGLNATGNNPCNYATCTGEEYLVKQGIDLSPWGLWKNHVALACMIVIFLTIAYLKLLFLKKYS
Procedure, shortened: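 MTT readout in S1-M1-80 colon cancer cells (mitoxantrone-selected, held in 80 μM mitoxantrone, then drug-free 7 days before assay). Cells were seeded at 5000/well for 24 h, then given increasing mitoxantrone or topotecan with DMSO or non-toxic modulator for 72 h at 37 °C. IC50 came from fitted dose-response curves (at least three independent experiments). Fold-reversal = IC50 without modulator ÷ IC50 with modulator.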

[5] = target: T1, Broad substrate specificity ATP-binding cassette transporter ABCG2; test: Reversal of ABCG2 (unknown origin)-mediated multidrug resistance in human H460-MX20 cells assessed as fold change in topotecan IC50 at 2 uM after 72 hrs by MTT assay relative to topotecan IC50; format: cell-based
Procedure, shortened: (§2)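 Cells held drug-free 7 days, seeded at 5000 per well for 24 h, then exposed 72 h to mitoxantrone or topotecan dilutions with DMSO (≤0.5%), LCA 0.5–3.0 μM, or Ko143 1.0 μM. Viability was read by MTT. IC50 came from fitted dose-response curves of three independent experiments. Fold-reversal = IC50 without modulator divided by IC50 with modulator.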

NCI-H460 = test: Effect on topotecan-induced cytotoxicity against human H460 cells assessed as fold change in topotecan IC50 at 3 uM after 72 hrs by MTT assay relative to topotecan IC50; format: functional
Procedure, shortened: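 Parental S1 colon and H460 lung cancer cells were exposed for 72 h to a mitoxantrone or topotecan concentration series, with or without modulator at 0.5–3.0 μM, and read by MTT. Fold-reversal is IC50 without modulator divided by IC50 with modulator, taken from dose-response curves of three independent experiments.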

S1 [6] = test: Induction of pheophorbide A accumulation in human S1 cells at 20 uM incubated for 1 hr by FACScan flow cytometry; format: functional, cell-based
Procedure, shortened: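 Cells held drug-free 7 days. 3 × 10^5 cells were suspended in IMDM with 5% FCS and loaded with pheophorbide A (ex 395/em 670 nm) for 1 h, with or without LCA (20 μM for single-concentration accumulation) or Ko143 3 μM as reference. Read immediately by flow cytometry. Efflux inhibition was run over a concentration range; mean ± SD of three experiments.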

HEK293 [7] = test: Effect on topotecan-induced cytotoxicity against HEK293 cells assessed as fold change in topotecan IC50 at 0.5 uM after 72 hrs by CCK8 assay relative to topotecan IC50; format: cell-based; conditions: human, hek293, 72 h
Procedure, shortened: (§3)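 Reversal assay in parental pcDNA-HEK293 and transfected HEK293 lines (ABCB1 for colchicine, ABCC1 for etoposide, ABCG2 for mitoxantrone/topotecan). Substrate drug series was given with or without nontoxic modulator (0.5, 1.0, 2.0 or 3.0 μM) for 72 h, with a CCK-8 read-out. Fold-reversal is substrate IC50 without modulator divided by IC50 with modulator. Three independent experiments.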

[8] = target: T1, Broad substrate specificity ATP-binding cassette transporter ABCG2; test: Reversal of human ABCG2-mediated multidrug resistance in HEK293/R482 cells assessed as potentiation of mitoxantrone-induced cytotoxicity after 72 hrs by CCK8 assay; format: cell-based
Procedure, shortened: (§4)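 Cells were seeded at 5000/well for 24 h, then given colchicine, etoposide, mitoxantrone or topotecan ± non-toxic modulator (0.5–3.0 μM) for 72 h, with DMSO up to 0.5%. IC50 came from fitted curves (mean ± SD, three experiments). Fold-reversal = IC50 without modulator ÷ IC50 with modulator.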

HEK293 [9] = test: Effect on etoposide-induced cytotoxicity against HEK293 cells assessed as fold change in etoposide IC50 at 0.5 uM after 72 hrs by CCK8 assay relative to etoposide IC50; format: cell-based; conditions: human, hek293, 72 h; procedure, shortened: as §3
S1 [10] = test: Induction of apoptosis in human S1 cells assessed as early apoptotic cells at 10 uM incubated for 48 hrs by annexin V/propidium iodide staining based flow cytometry (reference value: 2%); format: functional; procedure, shortened: as §1
[11] = target: T1, Broad substrate specificity ATP-binding cassette transporter ABCG2; test: Reversal of ABCG2 (unknown origin)-mediated multidrug resistance in human H460-MX20 cells assessed as fold change in topotecan IC50 at 1 uM after 72 hrs by MTT assay relative to topotecan IC50; format: cell-based; procedure, shortened: as §2
[12] = target: Multidrug resistance-associated protein 1 (Homo sapiens, UniProt P33527); test: Reversal of human ABCC1-mediated multidrug resistance in HEK293/MRP1 cells assessed as fold-change in etoposide IC50 at 0.5 uM after 72 hrs by CCK8 relative to etoposide IC50; format: cell-based; procedure, shortened: as §4
Sequence of Multidrug resistance-associated protein 1 (P33527 whole entry): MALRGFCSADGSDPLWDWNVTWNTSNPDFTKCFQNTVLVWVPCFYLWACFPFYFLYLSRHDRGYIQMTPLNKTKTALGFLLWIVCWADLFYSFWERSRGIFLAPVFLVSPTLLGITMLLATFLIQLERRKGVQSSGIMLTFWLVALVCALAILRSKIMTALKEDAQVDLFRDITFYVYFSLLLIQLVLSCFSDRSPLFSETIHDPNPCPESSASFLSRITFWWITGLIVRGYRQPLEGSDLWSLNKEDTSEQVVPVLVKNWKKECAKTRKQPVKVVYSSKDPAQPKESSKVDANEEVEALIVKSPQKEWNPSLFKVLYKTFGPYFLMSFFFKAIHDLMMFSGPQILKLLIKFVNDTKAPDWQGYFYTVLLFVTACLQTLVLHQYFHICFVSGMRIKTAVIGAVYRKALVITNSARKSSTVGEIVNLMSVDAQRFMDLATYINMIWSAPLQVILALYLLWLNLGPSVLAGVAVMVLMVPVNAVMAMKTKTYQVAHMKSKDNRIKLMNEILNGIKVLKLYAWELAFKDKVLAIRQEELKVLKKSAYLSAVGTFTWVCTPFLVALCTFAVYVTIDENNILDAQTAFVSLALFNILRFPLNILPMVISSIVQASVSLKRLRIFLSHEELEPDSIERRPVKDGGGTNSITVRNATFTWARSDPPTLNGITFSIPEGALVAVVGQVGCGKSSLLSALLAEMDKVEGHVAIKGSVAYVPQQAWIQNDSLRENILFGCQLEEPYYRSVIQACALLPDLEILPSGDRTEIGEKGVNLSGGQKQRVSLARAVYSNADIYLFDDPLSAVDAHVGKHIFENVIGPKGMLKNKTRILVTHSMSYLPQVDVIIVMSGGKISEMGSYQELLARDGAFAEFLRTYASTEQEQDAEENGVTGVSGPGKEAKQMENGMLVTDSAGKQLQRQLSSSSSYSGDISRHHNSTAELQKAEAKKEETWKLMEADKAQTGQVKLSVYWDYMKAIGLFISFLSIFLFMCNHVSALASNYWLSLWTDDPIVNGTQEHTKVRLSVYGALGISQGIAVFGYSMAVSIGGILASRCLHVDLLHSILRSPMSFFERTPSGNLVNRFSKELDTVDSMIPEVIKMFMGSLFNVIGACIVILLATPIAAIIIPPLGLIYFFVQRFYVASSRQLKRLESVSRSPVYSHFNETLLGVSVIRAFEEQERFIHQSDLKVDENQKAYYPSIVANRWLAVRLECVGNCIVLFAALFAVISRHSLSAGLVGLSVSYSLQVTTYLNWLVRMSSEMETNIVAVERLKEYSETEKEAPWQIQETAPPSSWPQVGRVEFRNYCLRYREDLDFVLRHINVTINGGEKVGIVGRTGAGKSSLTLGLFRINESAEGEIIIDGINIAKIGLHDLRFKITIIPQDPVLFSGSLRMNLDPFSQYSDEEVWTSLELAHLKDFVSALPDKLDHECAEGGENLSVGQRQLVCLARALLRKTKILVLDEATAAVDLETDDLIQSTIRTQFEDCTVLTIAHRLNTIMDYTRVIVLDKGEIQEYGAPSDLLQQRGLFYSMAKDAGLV

Compound `C=CC(C)(C)c1cc(/C=C/C(=O)c2ccc(O)cc2)c(OC)cc1O` [LICOAGROCHACONE A] has an Activity (S1 [1]) of 0.2%, a pIC50 [2] of 4.30 to 5.00 and an Activity (S1 [3]) of 22.5%. The “fold change (FC)” value [4] was 32.7, the “fold change (FC)” value [5] was 8.9 and the “fold change (FC)” value (NCI-H460) was 1.7. The Activity (S1 [6]) was “inactive”, the “fold change (FC)” value (HEK293 [7]) was 0.9 and the Activity [8] was “Dose-dependent effect”. For the same compound, the “fold change (FC)” value (HEK293 [9]) was 0.7, the Activity (S1 [10]) was 1.7% and the “fold change (FC)” value [11] was 9.2. The “fold change (FC)” value [12] was 1.2.
